Assay results taken from ChEMBL document CHEMBL1275515, “CYP56 (Dit2p) in Candida albicans: characterization and investigation of its role in growth and antifungal drug susceptibility” (Antimicrob Agents Chemother, 2008).
Converted amounts (≈) assume the structure as drawn.

Experiments:
Candida albicans [1] = assay: Binding affinity to Candida albicans CYP56 assessed as dissociation constant for enzyme-substrate complex by spectrophotometry
How it was run: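 His-tagged CYP56 expressed in E. coli BL21(DE3) and Ni2+-NTA purified; 2 μM enzyme in 0.1 M potassium phosphate (pH 7.4) with 20% glycerol. N-formyl tyrosine titrated from 26 to 253 μM, with spectra read at 320–470 nm until saturation. ΔA390-412 fitted to the Hill equation by nonlinear regression. A Hill plot gave ks (enzyme–substrate dissociation constant) and Hill number.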

Candida albicans [2] = assay: Antimicrobial activity against Candida albicans YNM11 harboring cyp56delta::FRT/cyp56::FRT mutant gene by Etest method; format: functional
Candida albicans [3] = assay: Antimicrobial activity against wild type Candida albicans SC5314 by Etest method; format: functional
Candida albicans [4] = assay: Antimicrobial activity against Candida albicans YNM12 harboring cyp56delta::FRT/cyp56::FRT/RP10-CYP56 mutant gene by Etest method; format: functional
[5] = Binding affinity to Candida albicans CYP56 by spectrophotometry
How it was run: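 His-tagged C. albicans CYP56 was expressed in E. coli BL21(DE3) and purified on Ni2+-NTA agarose, then used at 2 μM. Azole in DMSO was titrated stepwise (23–684 nM across the drugs), scanning 350–500 nm. Kd was taken from ΔA430-412 versus azole concentration by Levenberg-Marquardt nonlinear regression of the Hill equation.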

| SMILES | MIC80 (Candida albicans [3]) [µg/mL] | MIC80 (Candida albicans [2]) [µg/mL] | Kd [5] [nM] | also measured |
| --- | --- | --- | --- | --- |
| O=CN[C@@H](Cc1ccc(O)cc1)C(=O)O |  |  |  | Ks (Candida albicans [1]): 26 µM |
| C[C@@H]1[C@H](O)[C@@H](C)/C=C/C=C/C=C/C=C/C=C/C=C/C=C/[C@H](O[C@@H]2O[C@H](C)[C@@H](O)[C@H](N)[C@@H]2O)C[C@@H]2O[C@](O)(C[C@@H](O)C[C@@H](O)[C@H](O)CC[C@@H](O)C[C@@H](O)CC(=O)O[C@H]1C)C[C@H](O)[C@H]2C(=O)O [AMPHOTERICIN B] |  |  |  | MIC (Candida albicans [2]): 1 µg/mL (≈ 1.08 µM); MIC (Candida albicans [3]): 1 µg/mL (≈ 1.08 µM) |
| CC[C@H](C)C[C@H](C)CCCCCCCCC(=O)N[C@H]1C[C@@H](O)[C@@H](NCCN)NC(=O)[C@@H]2[C@@H](O)CCN2C(=O)[C@H]([C@H](O)CCN)NC(=O)[C@H]([C@H](O)[C@@H](O)c2ccc(O)cc2)NC(=O)[C@@H]2C[C@@H](O)CN2C(=O)[C@H]([C@@H](C)O)NC1=O [CASPOFUNGIN] | 0.015 (≈ 0.0137 µM) |  |  | MIC80 (Candida albicans [4]): 0.03 µg/mL (≈ 0.0274 µM) |
| C[C@@H](c1ncncc1F)[C@](O)(Cn1cncn1)c1ccc(F)cc1F [VORICONAZOLE] | 0.007 (≈ 0.02 µM) | 0.007 (≈ 0.02 µM) | 510 |  |
| CCC(C)n1ncn(-c2ccc(N3CCN(c4ccc(OCC5COC(Cn6cncn6)(c6ccc(Cl)cc6Cl)O5)cc4)CC3)cc2)c1=O (configuration not stated) [ITRACONAZOLE] |  |  | 100 |  |
| OC(Cn1cncn1)(Cn1cncn1)c1ccc(F)cc1F [FLUCONAZOLE] | 0.06 (≈ 0.196 µM) | 0.06 (≈ 0.196 µM) | 230 |  |
